# High-throughput results from PubChem.
# Neddylation inh: inhibitors of human cullin neddylation; P61081+Q13564; TR-FRET cullin neddylation, biochemical; inhibition, % at 25 µM; actives 0.58% (n = 360,000); in the data active = inhibition above about 36%
# PfGluPho inh: PfG6PD (Plasmodium falciparum) enzyme inhibition; actives 0.78% (n = 350,000); inhibition, % at 20 µM; PfGluPho enzyme, NADPH resazurin-diaphorase fluorescence;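 active = inhibition reaching at least a set limit at 20 µM in the primary screen, cut at about 59% in these data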;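 note: 0% = DMSO wells with substrate and 100% = DMSO wells lacking glucose-6-phosphate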
# HKDC1 inh: HKDC1 (human) hexokinase inhibition; recombinant HKDC1, G6PDH/diaphorase resazurin coupled fluorescence; actives 0.16% (n = 340,000); inhibition, % at 20 µM; AID 493160; Q2TB90;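 active = inhibition above about 35% when tested at 20 µM, limit read from the data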;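 note: plate controls were DMSO wells with enzyme for no effect and DMSO wells lacking enzyme for full effect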
# Target sequence (Q2TB90 whole entry, looked up): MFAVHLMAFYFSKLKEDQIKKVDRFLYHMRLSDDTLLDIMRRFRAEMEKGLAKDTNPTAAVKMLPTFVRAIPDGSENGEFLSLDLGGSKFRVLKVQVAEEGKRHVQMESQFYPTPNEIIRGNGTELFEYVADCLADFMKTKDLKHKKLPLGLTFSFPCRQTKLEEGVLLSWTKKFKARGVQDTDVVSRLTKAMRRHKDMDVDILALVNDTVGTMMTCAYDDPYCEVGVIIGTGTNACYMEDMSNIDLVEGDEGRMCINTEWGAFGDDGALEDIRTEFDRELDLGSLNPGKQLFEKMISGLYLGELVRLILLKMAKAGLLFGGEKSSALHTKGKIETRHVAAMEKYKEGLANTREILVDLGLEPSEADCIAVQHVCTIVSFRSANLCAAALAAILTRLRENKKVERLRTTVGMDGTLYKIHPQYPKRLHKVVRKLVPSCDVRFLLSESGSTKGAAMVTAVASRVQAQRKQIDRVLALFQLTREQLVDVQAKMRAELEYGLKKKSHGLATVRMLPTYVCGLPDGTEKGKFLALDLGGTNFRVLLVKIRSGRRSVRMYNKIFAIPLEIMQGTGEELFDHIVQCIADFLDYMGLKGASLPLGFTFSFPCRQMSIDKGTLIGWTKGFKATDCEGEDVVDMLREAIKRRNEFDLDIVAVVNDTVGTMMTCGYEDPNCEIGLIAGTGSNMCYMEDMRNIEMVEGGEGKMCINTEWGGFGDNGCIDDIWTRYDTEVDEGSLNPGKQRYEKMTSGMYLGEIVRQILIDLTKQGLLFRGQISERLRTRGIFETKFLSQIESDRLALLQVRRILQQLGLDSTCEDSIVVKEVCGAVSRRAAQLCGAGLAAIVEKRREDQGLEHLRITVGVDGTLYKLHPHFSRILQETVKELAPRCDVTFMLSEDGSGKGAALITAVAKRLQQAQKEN
#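 test system = in-house recombinant HK5 (HKDC1) enzyme | amount = HKDC1 at 5 µg/mL | control set = DMSO-enzyme wells negative, buffer-substituted wells positive | compound = one dose of 20 µM, 1% DMSO | schedule = reaction time 90 min, room temperature, protected from light | technique = resorufin fluorescence at 613 nm | reagent = glucose with 1 mM ATP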
# M18AAP inhibitor: PfM18AAP enzyme inhibition; recombinant PfM18AAP, H-Glu-NHMec fluorogenic cleavage; inhibition, % at 7.35 µM; actives 1.2% (n = 290,000); AID 1822;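 active = inhibition above the campaign mean inhibition over all tested compounds plus 3 SD, cut at about 28% in these data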;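 note: 0% = plate median of test compound wells and 100% = 2 mM ZnCl2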
# * marks the source's active call; other numbers are inactive results; . = no result shown. A selection: hits, their analogues and other compounds. The true share with any hit is near 2.2%.
SMILES,Neddylation inh,PfGluPho inh,HKDC1 inh,M18AAP inhibitor
CCn1ccnc1CNC(=O)c1ccc2oc(CCCc3ccccc3)nc2c1,-0.8,13.0,-0.3,-0.7
CCOc1cc(CNc2ccc(O)cc2)ccc1OCc1ccc(Cl)cc1Cl,-37.5,88.1*,18.9,13.9
O=C(NCc1ccco1)Nc1ccc(Br)cc1,-2.9,-9.0,-1.1,6.4
CN(C)c1ccc(/C=N/NC(=O)CNC(=O)c2ccc3c(c2)OCCO3)cc1,58.0*,-12.9,-8.9,5.2
S=C(NCc1ccccc1)NCc1ccc(CNC(=S)NCc2ccccc2)cc1,3.7,3.3,-8.0,-3.3
Cc1ccccc1C(=O)NNc1ccc(-c2csnn2)cc1,-5.1,22.5,0.1,30.3*
COCCN(C(=O)COC(=O)/C=C/c1cccc(OC)c1)c1c(N)n(CC(C)C)c(=O)[nH]c1=O,45.1*,8.0,-3.9,.
Cc1cccc(-n2ncc3c(NCc4cccnc4)ncnc32)c1,33.5,4.8,-0.2,.
CC(=O)NC(c1ccc(Cl)cc1)c1ccc2cccnc2c1O (stereo unspecified),-0.9,-15.9,-22.4,.
Cc1nc(Cl)cc(N/N=C/c2ccc(O)cc2O)n1,-1.5,-12.4,-4.0,31.1*
Nc1ncnc2c1ncn2[C@@H]1O[C@H](CNCc2ccccc2)[C@@H](O)[C@H]1O,6.8,-3.1,-6.3,.
COc1cc(N2CCCC2)c(OC)cc1/C=C1/NC(=S)NC1=O,-51.5,35.4,9.8,28.5*
COc1ccc(NC(=O)CN2C(=O)C(=O)N(C3CCCC3)C2=O)c(OC)c1,-29.8,-1.5,0.2,.
COC1=C(C)C(=O)C2=C(C1=O)C1C3CC4=C(C(=O)C(OC)=C(C)C4=O)C(CNC(=O)C(C)=O)N3C(C#N)C(C2)N1C (stereo unspecified),-17.9,119.8*,60.5*,.
Cc1cnc(NC(=O)CSc2nnc(COc3c(C)cccc3C)o2)s1,-3.4,-13.9,5.2,28.3*
CC1CN(C(=O)Cn2c(=O)oc3ccccc32)CC(C)O1 (stereo unspecified),-11.4,-2.6,-2.8,-6.2
CCOC(=O)NN1C(=O)c2ccccc2NC1(C)C,.,-15.4,-12.1,-3.8
Cc1ccc(CN(Cc2cc3cc4c(cc3[nH]c2=O)OCCO4)Cc2nnnn2Cc2ccco2)cc1,38.7,29.1,22.1,30.1*
Cc1cc(C)nc(NN2C(=O)/C(=C/c3ccc(O)cc3)SC2=S)n1,-38.8,3.8,8.5,30.1*
Cc1ccc(-c2nc3ncccc3o2)cc1NC(=O)C(C)(C)C,40.6*,-1.9,-4.1,-7.9
CCN(CC)CCN(Cc1cc2cc3c(cc2[nH]c1=O)OCCO3)C(=S)NCCCOC,46.2*,0.5,-5.6,27.2
O=C(Cc1ccccc1)c1ccc(N2CCOCC2)cc1,-280.6,-19.0,5.0,.
OC1CCCN(Cc2cccc3ccccc23)C1 (stereo unspecified),-0.4,-15.7,-3.2,6.6
COc1cc(OC)cc(-c2n[nH]c(=S)n2-c2ccc3c(c2)OCCO3)c1,-91.6,40.0,9.7,1.4
COc1cccc(C(C(=O)NC(C)(C)C)N(CCc2ccccc2)C(=O)CCC(=O)Nc2cc(C)on2)c1OC (stereo unspecified),-2.7,-2.6,0.3,0.3
SMILES,Neddylation inh,PfGluPho inh,HKDC1 inh,M18AAP inhibitor
CCOC(=O)C1=C(COC(=O)CSc2ccc(C)cc2C)NC(=O)NC1C (stereo unspecified),-1.3,2.2,33.4,.
Nc1nc2ccccc2n1C(=O)c1ccccc1,41.3*,9.3,-9.4,3.4
CC(C)Oc1cc(F)ccc1-c1cc(C(=O)NCCCn2ccnc2)[nH]n1,6.4,.,.,.
O=C1CCCCc2cc(O)c(O)cc21,7.2,-19.2,.,.
O=C1CSC(=S)N1/N=C/c1cc(Br)c(O)c(Br)c1,-43.5,2.1,11.5,40.4*
COc1ccc2nc(NCc3ccc(OC)c(OC)c3OC)sc2c1,12.5,10.8,-1.9,.
CCCCc1ccc(S(=O)(=O)NC(=O)C2(C)CCN2C(=O)C/C=C/c2ccccc2)cc1 (stereo unspecified),4.3,.,.,.
Cc1ccc(S(=O)(=O)NNC(=O)c2cccc(O)c2)cc1,10.8,8.7,-11.1,29.8*
Cc1c(CCC(=O)N2CCC[C@H]2C(=O)O)c(=O)oc2c(C)c3oc4c(c3cc12)CCCC4,.,-27.8,14.2,-4.0
O=C(NNc1nc2c(F)cccc2s1)c1ccc(F)cc1,9.6,2.0,-22.9,30.3*
CC(C)NC(=O)c1cc2n(n1)C(C(F)(F)F)CC(c1ccco1)N2 (stereo unspecified),4.3,-19.3,7.7,-9.3
Oc1c(C(c2ccccc2)N2CCOCC2)ccc2ccccc12 (stereo unspecified),41.5*,46.1,29.3,.
NC(=S)Nc1cc(Cl)cc(Cl)c1,-2.1,19.6,-5.6,-0.7
Cc1[nH]n(-c2ccccc2)c(=O)c1C(C[N+](=O)[O-])c1ccc(Br)cc1 (stereo unspecified),-4.3,2.2,2.3,29.7*
COc1ccc2oc(C(=O)NC3(C)CCS(=O)(=O)C3)c(C)c2c1 (stereo unspecified),57.9*,13.8,-3.5,.
CCOC(=O)CC1CCCCN1C(=O)c1cc(COc2cccc3cnccc23)on1 (stereo unspecified),55.6*,-1.8,0.8,0.1
Cc1ccc2sc(NNC(=O)c3cc(=O)c4ccccc4o3)nc2c1C,-10.9,4.5,-20.6,30.1*
Cc1ccc(C(=O)COC(=O)c2cnccn2)cc1,5.5,1.1,1.5,-4.9
COc1ccccc1/C=N/NC(=O)CO,9.8,24.5,-7.8,1.3
CCN(C(=O)Cn1c(Cl)nc2c1c(=O)n(C)c(=O)n2C)C1CCCCC1,-11.5,4.4,-6.6,.
Cc1sc2c3ccsc3ccc2[n+]1C,21.9,58.6,8.1,30.3*
CCn1c(-c2cccnc2)n[nH]c1=S,11.7,27.1,-9.1,7.8
Cc1ccc(NC(=O)CSc2nncn2N)cc1C,0.9,10.2,-5.4,-2.6
CCCCCCC/C=N/Nc1nnc(Cc2ccccc2)c(=O)[nH]1,3.1,-2.6,-0.3,28.1*
CCOc1ccccc1NC(=O)c1csc(C)c1C,-1.5,3.3,-5.6,-5.2
SMILES,Neddylation inh,PfGluPho inh,HKDC1 inh,M18AAP inhibitor
O=C(NCc1ccco1)Nc1ccc2nsnc2c1,50.1*,-18.6,3.4,18.9
O=c1[nH]c(-[n+]2ccccc2)c(/C=N/NC([S-])=Nc2ccccc2)s1,-14.8,27.5,-0.4,27.6
Cc1c2c(=O)n(-c3nc4ccccc4s3)nc-2cc(O)n1Cc1ccccc1,41.1*,-3.6,3.0,4.8
Cc1cccc(/C=N/NC(=O)c2c(-c3ccccc3)noc2C)c1O,19.4,16.6,-25.0,28.9*
CC1=C(C#N)C(=O)N(C2CCS(=O)(=O)C2)C(=O)/C1=C\c1ccc(C)o1 (stereo unspecified),.,.,.,30.1*
CCN(CC)c1ccc(-n2c(C)c(C(C)=O)c(C(C)=O)c2C)cc1,2.3,11.0,-1.7,28.2*
COc1ccc(NC(=O)c2cc3c(COC(C)=O)cnc(C)c3oc2=Nc2cccc(C(=O)O)c2)c(OC)c1,-14.3,67.8*,0.7,-13.6
Cc1nc2c(C)cccn2c1/C(O)=C1\C(=O)C(=O)N(CCN(C)C)C1c1ccco1 (stereo unspecified),2.9,-12.8,-2.2,3.2
O=C(COc1ccc(Nc2ccccc2)cc1)OCC(=O)N1CCCCC1,-4.6,21.2,3.5,28.7*
CCOc1ccc(-c2c(C(=O)N/N=C/c3ccc(C)cc3)nnn2-c2nonc2N)cc1,3.6,19.4,-4.7,5.2
